Molecules are shown by their SMILES.

Chain of Histamine H3 receptor (Q9QYN8 whole entry): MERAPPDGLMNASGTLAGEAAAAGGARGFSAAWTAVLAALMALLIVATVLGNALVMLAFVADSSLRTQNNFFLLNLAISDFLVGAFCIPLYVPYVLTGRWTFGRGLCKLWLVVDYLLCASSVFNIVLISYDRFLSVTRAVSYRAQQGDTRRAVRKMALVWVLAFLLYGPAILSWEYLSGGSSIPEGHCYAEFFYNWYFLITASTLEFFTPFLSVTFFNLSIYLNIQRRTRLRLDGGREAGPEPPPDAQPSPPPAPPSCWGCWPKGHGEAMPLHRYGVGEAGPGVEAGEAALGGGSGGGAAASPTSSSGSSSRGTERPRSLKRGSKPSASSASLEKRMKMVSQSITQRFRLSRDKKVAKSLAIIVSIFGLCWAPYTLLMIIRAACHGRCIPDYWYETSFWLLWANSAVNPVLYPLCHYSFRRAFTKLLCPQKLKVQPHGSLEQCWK

In the assay the target is Histamine H3 receptor (Rattus norvegicus, UniProt Q9QYN8). Nature of the assay: In vitro antagonistic activity tested against Histamine H3 receptor on synaptosomes from rat cerebral cortex. In short, it runs like this:
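Preloaded 30 min with L-[3H]histidine (0.4 µM) at 37 °C in modified Krebs-Ringer. Washed, resuspended in 2 mM K+ medium, then depolarized 2 min with 2 or 30 mM K+ (final). […] Stopped by rapid centrifugation; liquid scintillation. Ki by Cheng-Prusoff; mean ± SEM, ≥3 determinations.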
The term Ki denotes the equilibrium dissociation constant of an inhibitor or competing ligand from its target. A low value points to a stronger hold on the target. As for `O=C(CCc1ccc(I)cc1)OCCCc1cnc[nH]1` [3-(4-Iodo-phenyl)-propionic acid 3-(1H-imidazol-4-yl)-propyl ester], the Ki came out at 50 nM.
In turn, `Brc1ccc(COCCCc2cnc[nH]2)cc1` [4-[3-(4-Bromo-benzyloxy)-propyl]-1H-imidazole] yielded a Ki of 12.6 nM. Compared with the last molecule, the Ki is about 4-fold lower.
As for `Nc1c(I)cc(C(=O)OCCCc2cnc[nH]2)cc1I` [4-Amino-3,5-diiodo-benzoic acid 3-(1H-imidazol-4-yl)-propyl ester], the inhibition constant (Ki) was found to be 158 nM.
In turn, `Ic1ccc(CCCOCCCc2cnc[nH]2)cc1` [4-{3-[3-(4-Iodo-phenyl)-propoxy]-propyl}-1H-imidazole] had a Ki of 31.6 nM.
Molecule `Ic1ccc(OCCCc2cnc[nH]2)cc1` [4-[3-(4-Iodo-phenoxy)-propyl]-1H-imidazole] gave a Ki of 19.9 nM.
To `COc1ccc(CCC(=O)OCCCc2cnc[nH]2)cc1I` [3-(3-Iodo-4-methoxy-phenyl)-propionic acid 3-(1H-imidazol-4-yl)-propyl ester] belongs 251 nM; to `Ic1cccc(OCCCc2cnc[nH]2)c1` [4-[3-(3-Iodo-phenoxy)-propyl]-1H-imidazole], 16 nM.
Molecule `Cc1ccc(C(=O)OCCCc2cnc[nH]2)cc1I` [3-Iodo-4-methyl-benzoic acid 3-(1H-imidazol-4-yl)-propyl ester] returned a Ki of 31.6 nM. This Ki is about 2-fold higher than that of the molecule before.
In turn, `Ic1cccc(COCCCc2cnc[nH]2)c1` [4-[3-(3-Iodo-benzyloxy)-propyl]-1H-imidazole] came in with a Ki of 6.31 nM.
